# Assay results: ChEMBL document CHEMBL1806372, “Cytotoxic ring A-modified steroid analogues derived from Grundmann's ketone” (Eur J Med Chem, 2011)
# Active and inactive are the calls of the source. The calls are words filed in the database; no cut-off is given here.
# Key:
# Assay type in all cases: functional
# [1] = tested on: HOP-62; test: Growth inhibition of human HOP62 cells assessed as cell growth at 10^-5 M after 48 hrs by sulforhodamine B assay; conditions: HOP-62, 48 h, read-out: Activity
# In short: (§1)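 NCI 60-cell panel single high-dose screen: compound applied at 10^-5 M for 48 h, endpoint by sulforhodamine B protein-binding dye. Values reported as growth percent of treated cells relative to untreated control cells.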
# [2] = tested on: NCI-H226; test: Growth inhibition of human NCI-H226 cells assessed as cell growth at 10^-5 M after 48 hrs by sulforhodamine B assay; conditions: NCI-H226, 48 h, read-out: Activity
# In short: (§2)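 NCI-60 single high-dose screen run under the NCI protocol. Cells were incubated with compound at 10^-5 M for 48 h. The end point was determined by sulforhodamine B protein staining. Results are reported as percent growth of treated cells relative to untreated control cells.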
# [3] = tested on: NCI-H23; test: Growth inhibition of human NCI-H23 cells assessed as cell growth at 10^-5 M after 48 hrs by sulforhodamine B assay; conditions: NCI-H23, 48 h, read-out: Activity; in short: as §2
# [4] = tested on: NCI-H460; test: Growth inhibition of human NCI-H460 cells assessed as cell growth at 10^-5 M after 48 hrs by sulforhodamine B assay; conditions: NCI-H460, 48 h, read-out: Activity; in short: as §2
# [5] = tested on: NCI-H522; test: Growth inhibition of human NCI-H522 cells assessed as cell growth at 10^-5 M after 48 hrs by sulforhodamine B assay; conditions: NCI-H522, 48 h, read-out: Activity; in short: as §2
# [6] = tested on: HCC 2998; test: Growth inhibition of human HCC2998 cells assessed as cell growth at 10^-5 M after 48 hrs by sulforhodamine B assay; conditions: HCC 2998, 48 h, read-out: Activity; in short: as §1
# [7] = tested on: HT-29; test: Growth inhibition of human HT-29 cells assessed as cell growth at 10^-5 M after 48 hrs by sulforhodamine B assay; conditions: HT-29, 48 h, read-out: Activity; in short: as §1
# [8] = tested on: SF-295; test: Growth inhibition of human SF295 cells assessed as cell growth at 10^-5 M after 48 hrs by sulforhodamine B assay; conditions: SF-295, 48 h, read-out: Activity; in short: as §2
# [9] = tested on: SF-539; test: Growth inhibition of human SF539 cells assessed as cell growth at 10^-5 M after 48 hrs by sulforhodamine B assay; conditions: SF-539, 48 h, read-out: Activity; in short: as §2
# [10] = tested on: SNB-19; test: Growth inhibition of human SNB19 cells assessed as cell growth at 10^-5 M after 48 hrs by sulforhodamine B assay; conditions: SNB-19, 48 h, read-out: Activity
# In short: (§3)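 NCI 60-cell panel single-dose screen under the NCI protocol. Cells are exposed to compound at one concentration (10^-5 M) for 48 h. The end point is protein staining with sulforhodamine B. Each line is reported as percent growth of treated cells relative to untreated control cells.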
# [11] = tested on: LOX IMVI; test: Growth inhibition of human LOXIMVI cells assessed as cell growth at 10^-5 M after 48 hrs by sulforhodamine B assay; conditions: read-out: Activity; in short: as §1
# [12] = tested on: MDA-MB-435; test: Growth inhibition of human MDA-MB-435 cells assessed as cell growth at 10^-5 M after 48 hrs by sulforhodamine B assay; conditions: MDA-MB-435, 48 h, read-out: Activity; in short: as §2
# [13] = tested on: SK-MEL-2; test: Growth inhibition of human SK-MEL-2 cells assessed as cell growth at 10^-5 M after 48 hrs by sulforhodamine B assay; conditions: SK-MEL-2, 48 h, read-out: Activity; in short: as §2
# [14] = tested on: SK-MEL-5; test: Growth inhibition of human SK-MEL-5 cells assessed as cell growth at 10^-5 M after 48 hrs by sulforhodamine B assay; conditions: SK-MEL-5, 48 h, read-out: Activity; in short: as §3
# [15] = tested on: OVCAR-3; test: Growth inhibition of human OVCAR3 cells assessed as cell growth at 10^-5 M after 48 hrs by sulforhodamine B assay; conditions: OVCAR-3, 48 h, read-out: Activity; in short: as §2
# [16] = tested on: OVCAR-4; test: Growth inhibition of human OVCAR4 cells assessed as cell growth at 10^-5 M after 48 hrs by sulforhodamine B assay; conditions: OVCAR-4, 48 h, read-out: Activity; in short: as §2
# [17] = tested on: OVCAR-5; test: Growth inhibition of human OVCAR5 cells assessed as cell growth at 10^-5 M after 48 hrs by sulforhodamine B assay; conditions: OVCAR-5, 48 h, read-out: Activity; in short: as §2
# [18] = tested on: SK-OV-3; test: Growth inhibition of human SKOV3 cells assessed as cell growth at 10^-5 M after 48 hrs by sulforhodamine B assay; conditions: SK-OV-3, 48 h, read-out: Activity; in short: as §3
# [19] = tested on: ACHN; test: Growth inhibition of human ACHN cells assessed as cell growth at 10^-5 M after 48 hrs by sulforhodamine B assay; conditions: read-out: Activity; in short: as §1
# [20] = tested on: MCF7; test: Growth inhibition of human MCF7 cells assessed as cell growth at 10^-5 M after 48 hrs by sulforhodamine B assay; conditions: MCF7, 48 h, read-out: Activity; in short: as §2
# [21] = tested on: BT-549; test: Growth inhibition of human BT549 cells assessed as cell growth at 10^-5 M after 48 hrs by sulforhodamine B assay; conditions: BT-549, 48 h, read-out: Activity; in short: as §1
# [22] = tested on: T47D; test: Growth inhibition of human T47D cells assessed as cell growth at 10^-5 M after 48 hrs by sulforhodamine B assay; conditions: read-out: Activity; in short: as §3
# [23] = tested on: Streptococcus entericus; test: Antibacterial activity against Streptococcus entericus assessed as zone of inhibition at 5 uL and 32 degC after 36 hrs by disk diffusion method
# In short: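 Disc diffusion on AC agar, each strain spread evenly over the medium; test compounds given as 1% (w/v) DMSO solutions. Plates covered and incubated 36 h at 32 °C, then the diameter of the zone of inhibited growth measured in mm. Tetracycline served as antibacterial reference.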
# [24] = tested on: Yarrowia lipolytica; test: Antifungal activity against Yarrowia lipolytica assessed as zone of inhibition at 5 uL and 28 degC after 36 hrs by disk diffusion method
# In short: (§4)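 Agar disc diffusion with the test compound applied as a 1% (w/v) DMSO solution. Yeasts were grown on AC agar and Aspergillus niger on potato dextrose broth agar, each strain spread evenly. Plates were covered and kept 36 h at 28 °C, and the inhibition zone diameter was read in mm. Clotrimazole served as reference.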
# [25] = tested on: Nakaseomyces glabratus; test: Antifungal activity against Candida glabrata assessed as zone of inhibition at 5 uL and 28 degC after 36 hrs by disk diffusion method; in short: as §4
# [26] = tested on: HL-60(TB); test: Growth inhibition of human HL-60(TB) cells assessed as cell growth at 10^-5 M after 48 hrs by sulforhodamine B assay; conditions: HL-60, 48 h, read-out: Activity
# In short: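 NCI single high-dose screen across the 60-cell panel (leukemia, melanoma, lung, colon, brain, breast, ovary, kidney, prostate), run per NCI protocol. Cells incubated with compound at 10^-5 M for 48 h. Sulforhodamine B protein-binding dye end point. Reported as growth percent of treated vs untreated control cells.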
# [27] = tested on: MOLT-4; test: Growth inhibition of human MOLT4 cells assessed as cell growth at 10^-5 M after 48 hrs by sulforhodamine B assay; conditions: MOLT-4, 48 h, read-out: Activity; in short: as §2
# [28] = tested on: RPMI-8226; test: Growth inhibition of human RPMI8226 cells assessed as cell growth at 10^-5 M after 48 hrs by sulforhodamine B assay; conditions: RPMI-8226, 48 h, read-out: Activity; in short: as §2
Structure (SMILES),growth at 10 µM [1] [%],growth at 10 µM [2] [%],growth at 10 µM [3] [%],growth at 10 µM [4] [%],growth at 10 µM [5] [%],growth at 10 µM [6] [%],growth at 10 µM [7] [%],growth at 10 µM [8] [%],growth at 10 µM [9] [%],growth at 10 µM [10] [%],growth at 10 µM [11] [%],growth at 10 µM [12] [%],growth at 10 µM [13] [%],growth at 10 µM [14] [%],growth at 10 µM [15] [%],growth at 10 µM [16] [%],growth at 10 µM [17] [%],growth at 10 µM [18] [%],growth at 10 µM [19] [%],growth at 10 µM [20] [%],further results
CC(C)CCC[C@@H](C)[C@H]1CC[C@H]2C3=CC[C@@H]4C(=O)C=CC(=O)[C@@H]4[C@@H]3CC[C@]12C,12.1,42,8.4,2.88,-46.1,-75.5,7.56,-25.6,38.2,7.34,-43.4,-16.4,41.9,-3.37,2.72,-9.33,7.74,10.5,4.54,8.65,growth at 10 µM [21]: -1.63%; growth at 10 µM [22]: -18.9%; diameter of the inhibition zone (DIZ) [23]: inactive; diameter of the inhibition zone (DIZ) [24]: inactive; diameter of the inhibition zone (DIZ) [25]: inactive; growth at 10 µM [26]: -5.46%; growth at 10 µM [27]: 10.4%; growth at 10 µM [28]: 8.72%
CC(C)CCC[C@@H](C)[C@H]1CC[C@H]2C3=CCn4c(=O)ccc(=O)n4[C@@H]3CC[C@]12C,-93.3,-91.8,-55.4,-89.9,-66.1,-100,-97.5,-99.5,-96.8,-100,-89.5,-57.4,-93,-79.3,-96.5,-32.4,-84.3,-100,-95.1,-92.5,growth at 10 µM [21]: -30.9%; growth at 10 µM [22]: -75.2%; diameter of the inhibition zone (DIZ) [23]: 7 mm; diameter of the inhibition zone (DIZ) [24]: 7 mm; diameter of the inhibition zone (DIZ) [25]: 8 mm; growth at 10 µM [26]: -43.3%; growth at 10 µM [27]: -23.6%; growth at 10 µM [28]: -41.5%
CC(C)CCC[C@@H](C)[C@H]1CC[C@H]2[C@@H]3CCN4C(=O)CCC(=O)N4[C@@H]3CC[C@]12C,87.7,90.3,87,107,80.2,86.6,87.9,88.6,104,162,84.5,97.7,114,96.4,104,103,91.5,99.3,90,88.5,growth at 10 µM [21]: 84.7%; growth at 10 µM [22]: 64.4%; diameter of the inhibition zone (DIZ) [23]: 10 mm; diameter of the inhibition zone (DIZ) [24]: 15 mm; diameter of the inhibition zone (DIZ) [25]: inactive; growth at 10 µM [26]: 72%; growth at 10 µM [27]: 87.2%; growth at 10 µM [28]: 56.6%
